Data taken from ChEMBL document CHEMBL1811784, “Synthesis and SERCA activities of structurally simplified cyclopiazonic acid analogues” (Bioorg Med Chem, 2011).

Test: Inhibition of Heliothis virescens SERCA expressed in Sf9 cells assessed as ATP depletion measured after 60 mins by luciferin/luciferase coupled reporter gene assay
How it was run: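 Microsomal membranes from Sf9 cells coinfected with baculovirus carrying full-length H. virescens SERCA (aa 2-1000), MOI 0.3, harvested after 3 days. 0.4 µg/mL enzyme with 0.05 mM ATP, inhibitor 3.2 nM–50 µM final, MOPS pH 7.5 buffer with Mg2+, Ca2+/EGTA, A23187. Remaining ATP read by luciferin/luciferase luminescence. Quadruplicates, normalized, sigmoid fit for IC50. Luciferase-only counterscreen run without SERCA.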

| SMILES | IC50 [µM] |
| --- | --- |
| CC(O)=C1C(=O)C2c3ccccc3C(C)(C)N2C1=O (mixture of isomers) | > 50 |
| CC(O)=C1C(=O)[C@H]2[C@H]3CCCC[C@H]3C(C)(C)N2C1=O (mixture of isomers) | 19.9 |
| CC(O)=C1C(=O)N2c3ccccc3C(C)(C)N2C1=O (mixture of isomers) | 40 |
| C/C(O)=C1\C(=O)[C@@H]2[C@H]3[C@@H]4C(=O)N(C)c5cccc(c54)C[C@H]3C(C)(C)N2C1=O [SPERADINE A] | 8 |
| CC(O)=C1C(=O)N2[C@H]3CCCC[C@H]3C(C)(C)N2C1=O (mixture of isomers) | 40 |
| CC(O)=C1C(=O)C2Cc3ccccc3C(C)(C)N2C1=O (mixture of isomers) | 6.3 |
| CC(=O)C1=C(O)[C@@H]2[C@H]3c4c[nH]c5cccc(c45)C[C@H]3C(C)(C)N2C1=O [CYCLOPIAZONIC ACID] | 0.01 |
| COC(=O)[C@H]1NC(C)(C)[C@@H]2Cc3cccc4[nH]cc(c34)[C@H]12 | > 50 |

Continued, values first:

| IC50 [µM] | SMILES |
| --- | --- |
| 0.5 | C/C(O)=C1\C(=O)[C@H]2[C@H]3c4c[nH]c5cccc(c45)C[C@H]3C(C)(C)N2C1=O |
| 0.63 | CC(O)=C1C(=O)[C@@H]2[C@H]3CCCC[C@H]3C(C)(C)N2C1=O (mixture of isomers) |
| 0.13 | CC(C)(C)c1cc(O)c(C(C)(C)C)cc1O |
| 5 | C/C(O)=C1\C(=O)[C@@H]2[C@H]3c4c[nH]c5cccc(c45)C[C@@H]3C(C)(C)N2C1=O |
